# In PMC11827156 (Malaria Journal, 2025):
# Read-outs that look alike come from different tables or passages of the source.
# How the values were obtained:
# P. falciparum 3D7 [1] = assay type: cell-based, Plasmodium falciparum; settings: Plasmodium falciparum
# [2] = Cytotoxicity of the compounds in HEK293 cells; assay type: cell-based, human; settings: human, HEK293 cells
# How it was run: (§1)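 HEK293 cells (passages 7–12, grown in DMEM with 10% FBS and penicillin/streptomycin at 37 °C, 5% CO₂) were trypsinized and seeded at 10^4 cells/well. They were exposed to test compound or DMSO vehicle for 72 h. MTT (5 mg/mL reagent) was then added for 3 h, and the formazan was dissolved in DMSO. Absorbance was read at 570 nm and dose–response curves were fitted. Each condition was run in triplicate in 3 independent experiments.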
# HEK293 cells = test: Cytotoxicity of the compounds in HEK293 cells; assay type: cell-based, human; settings: MTT, 72 h, 0.0019–2 µM
# How it was run: as §1
# [3] = test system: P. falciparum gametocytes; settings: read-out: IC50 against P. falciparum gametocytes; cited from earlier work
# [4] = target: P. falciparum PfSR25− (serpentine receptor 25 knockout strain); test: Comparative IC50 screening, 3D7 versus serpentine receptor 25 knockout strain; assay type: cell-based, Plasmodium falciparum; settings: 72 h, 0.0019–2 µM, Student's t test
# How it was run: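 Asynchronous 3D7 and PfSR25− cultures (37 °C, 90% N2/5% O2/5% CO2) at 0.3% parasitaemia and 2% haematocrit were exposed for 72 h to eleven final concentrations. Controls were 0.13% DMSO and chloroquine 0.2441–250 nM. Cells were stained with SYBR Green-I (1:10,000) plus MitoTracker Deep Red (50 nM) for 20 min at 37 °C and read by flow cytometry. Survival was taken relative to DMSO, in triplicate over three experiments. IC50 ± SEM came from dose–response curves.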
# P. falciparum 3D7 [5] = settings: cited from earlier work
"IC50 (P. falciparum 3D7 [1]; 3D7, 72 h, read-out: IC50 (nM) 3D7, Table 1, asynchronous culture, 72 h, 0.0019–2 µM, ± standard error of the mean) [nM]","IC50 (P. falciparum 3D7 [1]; 3D7, read-out: IC50 nM 3D7, Table 2) [nM]",Compound,CC50 at 72 h [2] [µM],cytotoxic activity in HEK293 cells (HEK293 cells),IC50 [3] [µM],difference of IC50 between 3D7 and PfSR25− [4],action on melatonin in the cell cycle of P. falciparum 3D7 (P. falciparum 3D7 [5])
91.1 ± 18.4,91.1,"CN(CCCNCc1cccc2ccccc12)CCCNCc1cccc2ccccc12.Cl [TCMDC-137905, Cl.CN(CCCNCc1cccc2ccccc12)CCCNCc1cccc2ccccc12]",5.55,exhibited cytotoxic activity in HEK293 cells,0.23,none of the compounds tested were significantly different between the two strains,–
–,–,Melatotosil,–,–,–,–,blocks the action of melatonin in the cell cycle of P. falciparum 3D7
